From PubChem
M1 ag = activates the M1 muscarinic receptor; AID 626; B-score at 10 µM; 64,000 tested, 3% active; CHO-M1 cells, Fluo-4 calcium fluorescence, agonist mode; active compounds read high;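 active = fluorescence rise, raw or as B-score row- and column-corrected plate score, outside the 99.7% band of its plate's samples, either direction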
AP complement = alternative pathway complement inhibition, orthogonal assay. inhibition, % at 5 µM. 62,000 tested, 0.08% active. AID 1235. Human serum alternative complement pathway, LPS-coated ELISA, C3 deposition; tested in compound mixtures;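 active = inhibition above 30% in each of the two pooled mixtures holding the compound, so the lower value exceeds 30%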;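 note: 0% = serum in Mg-EGTA without compound and 100% = EDTA serum blank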
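Assay system: Human serum alternative complement pathway, C3 deposition on LPS-coated wells | Incubation: 1 h serum-compound exposure at 37 °C | Doses: 5 µM per compound in ten-compound mixtures | Read-out: Percent inhibition | Technique: ELISA with HRP anti-human C3 antibody, TMB substrate, absorbance 450 nm | Replication: Two pool placements per compound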
Htt clearance = compounds clearing mutant huntingtin protein; HeLa Exon1htt(103Q)mCFP, aggregate imaging; zero = plate's median compound well; inhibition, % at 1.5 µM; 47,000 tested, 0.42% active;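 active = inhibition of aggregate fluorescence above about 70%, also judged a hit by eye on the cell image, limit read from the data, passing the limit was not always enough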;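 note: cells exposed to compound for three days before fixation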
D1 allo mod = D1 dopamine receptor (human) allosteric modulation. 58,000 tested, 5.9% active. P21728. B-score at 10 µM. HEK293 D1, CRE-luciferase, dopamine EC30 potentiation; actives deviate in either direction;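 active = luminescence count or its row- and column-corrected plate score outside the 99.7% band of the plate's sample wells, on either side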
Target sequence (P21728 whole entry, looked up): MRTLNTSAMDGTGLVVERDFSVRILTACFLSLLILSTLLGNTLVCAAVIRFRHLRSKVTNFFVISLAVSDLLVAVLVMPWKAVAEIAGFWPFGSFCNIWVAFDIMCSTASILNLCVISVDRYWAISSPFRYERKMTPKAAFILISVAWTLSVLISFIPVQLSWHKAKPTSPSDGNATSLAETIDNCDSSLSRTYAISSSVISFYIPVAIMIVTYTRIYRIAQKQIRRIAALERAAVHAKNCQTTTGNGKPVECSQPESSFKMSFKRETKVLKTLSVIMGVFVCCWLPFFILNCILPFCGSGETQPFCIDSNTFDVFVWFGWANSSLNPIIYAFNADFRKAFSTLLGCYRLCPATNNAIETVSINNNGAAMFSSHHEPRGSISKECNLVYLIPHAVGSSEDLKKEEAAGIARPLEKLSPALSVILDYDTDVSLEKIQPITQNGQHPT
M1 antag = M1 muscarinic receptor (rat) antagonism | P08482 | CHO-M1 cells, Fluo-4 calcium, ACh EC80 antagonist mode; active compounds read low | B-score at 10 µM | 64,000 tested, 3.4% active | AID 628;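 active = calcium fluorescence response, raw or row-and-column corrected B-score, differing from the plate sample mean either way at a set confidence level, mostly lower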
D1 mod confirm = confirmation of human D1 dopamine receptor allosteric modulators; shares compounds with D1 allo mod; HEK293 D1 CRE-luciferase, dopamine EC30 potentiation; active compounds read high; luminescence at 10 µM; 2,200 tested, 88% active; AID 642;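 active = luminescence in either of two replicates above the same-plate mean plus 3 SD of the low-dose dopamine control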
D1 ag no DA = D1 (human) signaling in absence of dopamine; luminescence at 10 µM; shares compounds with D1 allo mod; HEK293 D1 CRE-luciferase, luminescence, no dopamine; active compounds read high; 1,900 tested, 0.8% active; in the data active = luminescence above about 3900
Isoprot counter = isoproterenol response counter-screen activity for D1 modulators; shares compounds with D1 allo mod; HEK293 D1 CRE-luciferase, isoproterenol EC30 counter-screen; calls only at 10 µM; 2,200 tested, 63% active; AID 647;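 active = luminescence in either replicate above plate mean of wells with a partly effective reference agonist dose plus 3 SD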;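 note: isoproterenol raises cAMP through native beta-adrenoceptor Gs so signal bypasses D1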
Active calls of the source: *; i = inactive; · = no result given; + = active, no number. Hits are enriched below; roughly 9% of the tested compounds scored in any of these assays.

SMILES | M1 ag | AP complement | Htt clearance | D1 allo mod | M1 antag | D1 mod confirm | D1 ag no DA | Isoprot counter
CC(N1CCOC1=O)S(=O)(=O)c1ccccc1 (centres undefined) | · | · | 24 | · | · | · | · | ·
Cn1c(=O)c2c(nc(SCCCO)n2Cc2ccccc2Cl)n(C)c1=O | 0.45 | 5 | · | 3.9* | -0.05 | 6636* | 1528 | i
CC(=O)Nc1c(C(=O)C2CC2)oc2ccccc12 | 0.89 | -11 | 56 | 8.3* | 0.25 | 13456* | 1564 | +
CCc1n[nH]c2c1/C(=N\O)CC(c1ccccc1)C2 (centres undefined) | 1.1 | 2 | 0 | 4.3* | -0.13 | 7364* | 1120 | i
OCCNc1nc(N2CCN(Cc3ccccc3)CC2)nc2ccccc12 | 0.12 | 1 | 30 | -1.1 | -0.45 | · | · | ·
O=C(NCc1ccco1)c1nn(-c2ccccc2)c(=O)c2ccccc12 | 0.051 | 8 | · | 5.2* | 0.054 | 15012* | 1664 | i
O=C(Cc1cccs1)NCCn1ccc2ccccc21 | 0.67 | 19 | · | 0.034 | 0.11 | · | · | ·
C=C(C)CSc1nc2c(c(=O)[nH]c(=O)n2C)n1CCC(C)C | 1 | 20 | -58 | 11* | 0.024 | 22496* | 1732 | +
O=C(c1ccc2c(c1)OCO2)N1CCc2ccccc2C1 | 0.13 | 14 | · | 22* | 0.4 | 18384* | 1548 | +
C=CCNc1sc(C(=O)C2CC2)c(N)c1C#N | 0.31 | · | · | 19* | 0.48 | 26736* | 1716 | +
COC(=O)C(OC(=O)c1ccc(OC)cc1)C(=O)OC | · | · | 15 | · | · | · | · | ·
Cc1ccc(N2C(=O)[C@@H]3Cc4ccccc4CN3C2=O)cc1 | -0.68 | 8 | · | 0.56 | 0.031 | · | · | ·
CC(C)CC(=O)Nc1ccccc1Oc1ccccc1 | · | · | -20 | · | · | · | · | ·
CCSc1oc(-c2ccco2)nc1S(=O)(=O)c1ccc(F)cc1 | 0.75 | 4 | · | 4.6* | -0.53 | 11820* | 1660 | i
N#CC1=C(N)OC2=C(C(=O)CCC2)C1CCc1ccccc1 (centres undefined) | -0.049 | 4 | · | 6.4* | -0.39 | 7756* | · | i
CC(NC(=O)c1ccco1)c1ccc2c(c1)OCCO2 (centres undefined) | 0.019 | 13 | · | -0.74 | 0.095 | · | · | ·
S=c1[nH]nc(-c2ccco2)n1Cc1ccccc1 | -0.79 | · | · | · | -0.26 | · | · | ·
Cc1nc(SCC(=O)O)c2oc3ccccc3c2n1 | -0.57 | 18 | · | 1.4 | 0.046 | · | · | ·
CCOC(=O)Cc1cc(=O)[nH]c(/N=C(\N)Nc2ccc(C)cc2C)n1 | · | · | 24 | · | · | · | · | ·
CCOC(=O)c1c(C2CC2)csc1NC(C)=O | 2.3 | 12 | -44 | 4.9* | 0.57 | 9548* | 1704 | i
CSc1nc2c(c(=O)n1-c1ccccc1)SCC2 | 0.8 | · | · | 2.7* | 0.52 | 11540* | 1796 | i
COc1ccc(OC)c(N2C(=O)C(Cl)=C(N3CCCCC3)C2=O)c1 | 1.6 | -8 | · | 8.9* | -0.64 | 6148* | 1528 | i
COc1cc(NC(=O)NCc2ccncc2)cc(OC)c1OC | -1.1 | 15 | 16 | 0.0092 | -0.18 | · | · | ·
COc1ccccc1N1CCN(C(c2ccccc2)c2nnnn2CCc2ccccc2)CC1 (centres undefined) | · | · | -42 | · | · | · | · | ·
CCOc1ccc(S(=O)(=O)Nc2cc(OC)ccc2OC)cc1 | 0.36 | 9 | · | 4.5* | -0.87 | 11952* | 1748 | +
SMILES | M1 ag | AP complement | Htt clearance | D1 allo mod | M1 antag | D1 mod confirm | D1 ag no DA | Isoprot counter
CCOC(=O)c1oc2ccccc2c1NC(=O)C1CCCCC1 | 0.35 | 5 | · | 9.5* | 0.00096 | 15764* | · | +
COc1cc(C2C(C#N)=C(N)Oc3cc(O)ccc32)cc2c1OCO2 (centres undefined) | -0.51 | 4 | · | 4.1* | 0.24 | 11740* | 1532 | +
Cc1ccc(S(=O)(=O)N2CCOCC2)cc1C(=O)Nc1nc(-c2cccnc2)cs1 | 0.21 | 21 | 39 | -0.1 | 0.88 | · | · | ·
CCCn1nc(NC(=O)c2ccncc2)c2cc3ccccc3nc21 | 0.76 | -4 | · | 8.4* | -1.1 | 12660* | · | +
CC(=O)n1nc(-c2ccco2)nc1N | -0.65 | 1 | -42 | -0.95 | -0.48 | · | · | ·
O=C(CCCNS(=O)(=O)c1ccc(Br)cc1)N1CC[C@@]2(O)CCCC[C@H]2C1 | -0.21 | 10 | 4 | -0.017 | -0.52 | · | · | ·
O=C(CSc1nc2ccccc2s1)NC(=O)NCc1ccco1 | 0.14 | 22 | -36 | 5.9* | 0.12 | 8872* | 1760 | i
Cc1cc(NC(=O)COC(=O)c2cc(S(=O)(=O)N3CCOCC3)ccc2N2CCCCC2)no1 | · | · | -4 | · | · | · | · | ·
CCCn1c(=O)c(C(=O)NCc2ccncc2)c(O)c2ccccc21 | -0.36 | 10 | 13 | 5.2* | 0.0039 | 6720* | 1628 | i
Cc1ccc(-n2c(SCC(N)=O)nnc2-c2ccc(S(=O)(=O)N3CCCCC3)cc2)c(C)c1 | · | · | 2 | · | · | · | · | ·
CCN=C1SC(CC(=O)NC(N)=O)C(=O)N1CC (centres undefined) | 0.28 | 14 | · | 4.3* | 0.0021 | 20476* | 1496 | +
CCNc1nc(NC(C)C)nc(N(C#N)Cc2ccccc2)n1 | 0.85 | -7 | -37 | 8.9* | 0.21 | 22672* | 1600 | +
CNc1ccccc1-c1nc2ccccc2n(C)c1=O | -0.24 | · | · | · | -0.15 | · | · | ·
COc1ccc(N(C(=O)c2ccco2)S(=O)(=O)c2cccs2)cc1 | -0.032 | -22 | -54 | 7.5* | -0.28 | 14396* | 1668 | +
CC(=O)c1nn(-c2cccc(Cl)c2)cc1C(=O)c1ccco1 | -0.048 | 7 | · | 4.3* | -0.47 | 12508* | 1716 | i
CC(C)(C)n1ncc2c(=O)n(Cc3c(F)cccc3Cl)cnc21 | -0.0054 | 1 | -25 | 6* | -0.19 | 9180* | 784 | +
CCN(CC)CCCNc1cc2n(c(=O)n1)CCc1cc(OC)c(OC)cc1-2 | -0.58 | 12 | -25 | 0.2 | -0.011 | · | · | ·
CCOc1ccc(S(=O)(=O)NCCCN2CCOCC2)c2ccccc12 | 0.15 | -2 | · | -0.0093 | -0.03 | · | · | ·
Cc1cc(S(=O)(=O)Nc2cc(C)c(O)c(C)c2)c(C)s1 | · | · | -26 | · | · | · | · | ·
CC(=O)C1=C(N2CCCCC2)CCC1=O | -0.62 | 8 | -22 | 0.59 | -0.57 | · | · | ·
O=C(Nc1ccc(F)c(F)c1)c1ccc(F)c(S(=O)(=O)N2CCOCC2)c1 | 2.2 | 9 | -21 | -0.5 | -0.6 | · | · | ·
CN1C(=S)SC(N(O)C(=O)NC2CCCCC2)C1(C)C (centres undefined) | -0.3 | 6 | · | 0.43 | -0.43 | · | · | ·
COc1cccc(CC(NC(C)=O)C(=O)NC2CCN(S(=O)(=O)c3ccc4ccccc4c3)CC2)c1 (centres undefined) | · | · | -16 | · | · | · | · | ·
COc1cc2c(cc1OC)-c1cc(N3CCCCCC3)nc(=O)n1CC2 | -0.31 | 11 | -16 | 3.9* | 0.17 | 21696* | 2196 | +
Nc1nncn1C(=O)CCc1ccccc1 | · | 14 | 27 | 0.68 | · | · | · | ·
